Reference: ChEMBL document CHEMBL3813690, “Synthesis and Th1-immunostimulatory activity of α-galactosylceramide analogues bearing a halogen-containing or selenium-containing acyl chain” (Bioorg Med Chem, 2016)
Activity calls are given as the source filed them. The calls are words filed in the database; no cut-off is given here.

Legend:
Type in all cases: cell-based
Mus musculus [1] = species: Mus musculus; assay: Activity at CD1d in C57BL/6 mouse splenocytes assessed as production of IL4 at 10 to 1000 nM after 48 hrs by ELISA
Method in brief: (§1)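 Freshly prepared mouse splenocytes, washed three times by centrifugation in medium, counted in Türk's solution, seeded at 3 × 10⁵ cells/well in RPMI1640 with 10% FBS and 1% penicillin–streptomycin. Ligands dissolved in pyridine (1 mg/mL stock), diluted in medium to final 10, 30, 100, 300 and 1000 nM. Incubated 48 h at 37 °C; supernatant IFN-γ and IL-4 measured by ELISA. KRN7000 as positive control.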

Mus musculus [2] = species: Mus musculus; assay: Activity at CD1d in C57BL/6 mouse splenocytes assessed as production of IL4 at 100 nM after 48 hrs by ELISA relative to KRN7000; method in brief: as §1
Mus musculus [3] = species: Mus musculus; assay: Activity at CD1d in C57BL/6 mouse splenocytes assessed as production of IFN-gamma at 10 to 1000 nM after 48 hrs by ELISA; method in brief: as §1
Mus musculus [4] = species: Mus musculus; assay: Activity at CD1d in C57BL/6 mouse splenocytes assessed as production of IFN-gamma at 100 nM after 48 hrs by ELISA relative to KRN7000; method in brief: as §1
Mus musculus [5] = species: Mus musculus; assay: Activity at CD1d in C57BL/6 mouse splenocytes assessed as ratio of IFN-gamma production to IL4 production at 100 nM after 48 hrs by ELISA; method in brief: as §1

**Q.** With CCCCCCCCCCCCCCCCCCCCCCCCCC(=O)N[C@@H](CO[C@H]1O[C@H](CO)[C@H](O)[C@H](O)[C@H]1O)[C@H](O)[C@H](O)CCCCCCCCCCCCCC as the compound, how does the Activity (Mus musculus [1]) read?
**A.** Active

**Q.** What does the source list for CCCCCCCCCCCCCC[C@@H](O)[C@@H](O)[C@H](CO[C@H]1O[C@H](CO)[C@H](O)[C@H](O)[C@H]1O)NC(=O)CCCCCCCCCCCCCCCCCCCCCCCCF?
**A.** Activity (Mus musculus [2]): 21%; Activity (Mus musculus [3]): Active; Activity (Mus musculus [1]): Active; Activity (Mus musculus [4]): 104%; Ratio (Mus musculus [5]): 5

**Q.** CCCCCCCCCCCCCC[C@@H](O)[C@@H](O)[C@H](CO[C@H]1O[C@H](CO)[C@H](O)[C@H](O)[C@H]1O)NC(=O)CCCCCCCCCCCCCCCCCCCCCCCCCl was tested. Which Activity (Mus musculus [2]) did it give?
**A.** 18%

**Q.** What about the Activity (Mus musculus [3]) of the same compound?
**A.** Active

**Q.** And the Activity (Mus musculus [1])?
**A.** Active

**Q.** And the Activity (Mus musculus [4])?
**A.** 68%

**Q.** What about the Ratio (Mus musculus [5]) of the same compound?
**A.** 3.8

**Q.** What does the source list for CCCCCCCCCCCCCC[Se]CCCCCCCCCCC(=O)N[C@@H](CO[C@H]1O[C@H](CO)[C@H](O)[C@H](O)[C@H]1O)[C@H](O)[C@H](O)CCCCCCCCCCCCCC?
**A.** Activity (Mus musculus [2]): 39%; Activity (Mus musculus [3]): Active; Activity (Mus musculus [1]): Active; Activity (Mus musculus [4]): 130%; Ratio (Mus musculus [5]): 3.3

**Q.** For CCCCCCCCCCCCCC[C@@H](O)[C@@H](O)[C@H](CO[C@H]1O[C@H](CO)[C@H](O)[C@H](O)[C@H]1O)NC(=O)CCCCCCCCCCCCCCCCCCCCCCCCBr, which Activity (Mus musculus [2]) is on record?
**A.** 19%

**Q.** What about the Activity (Mus musculus [3]) of the same compound?
**A.** Active

**Q.** And the Activity (Mus musculus [1])?
**A.** Active

**Q.** What about the Activity (Mus musculus [4]) of the same compound?
**A.** 84%

**Q.** What about the Ratio (Mus musculus [5]) of the same compound?
**A.** 4.4

**Q.** Which Activity (Mus musculus [2]) does the source give for CCCCCCCCCCCCCC[C@@H](O)[C@@H](O)[C@H](CO[C@H]1O[C@H](CO)[C@H](O)[C@H](O)[C@H]1O)NC(=O)CCCCCCCCCCCCCCCC[Se]CCCCCCCC here?
**A.** 35%

**Q.** And the Activity (Mus musculus [3])?
**A.** Active

**Q.** And the Activity (Mus musculus [1])?
**A.** Active

**Q.** What about the Activity (Mus musculus [4]) of the same compound?
**A.** 103%

**Q.** And the Ratio (Mus musculus [5])?
**A.** 2.9
